Bioassay records as filed in PubChem BioAssay.
Compounds with a hit are over-represented: about 1.2% of the library has one in this group of screens.
ZTA counter = counter-screen for EBNA-1 inhibitors: inhibitors of Epstein-Barr virus ZTA; P03206; ZTA-DNA binding, fluorescence polarization; inhibition, % at 11 µM; 320,000 tested, 0.15% active; AID 2234; in the data active = inhibition above about 33%
Target sequence (P03206 whole entry, looked up): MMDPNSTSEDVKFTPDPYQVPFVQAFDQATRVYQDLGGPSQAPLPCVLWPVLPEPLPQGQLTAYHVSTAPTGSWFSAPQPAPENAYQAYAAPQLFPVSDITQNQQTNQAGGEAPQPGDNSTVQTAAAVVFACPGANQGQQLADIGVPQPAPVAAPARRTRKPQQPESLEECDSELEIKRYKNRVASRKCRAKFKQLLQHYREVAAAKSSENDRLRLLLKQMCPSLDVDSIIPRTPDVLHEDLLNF
EBNA-1 inh = EBNA-1 DNA-binding inhibitors, primary screen, biochemical, fluorescence polarization. inhibition, % at 14.8 µM. 300,000 tested, 0.34% active. AID 1950, 2009; in the data active = inhibition above about 28%
core dimer inh = inhibitors of HCV core protein dimerization, primary screen, biochemical, TR-FRET, high-throughput. TR-FRET GST/Flag-core106 dimerization, 1536-well. inhibition, % at 5 µM. 300,000 tested, 0.33% active;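 active = inhibition above the mean of all tested compounds plus 3 SD, set per screening campaign, cut at about 45% in these data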
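System – GST-tagged and Flag-tagged HCV core protein residues 1-106 · Repeats – one well for each compound · Technique – TR-FRET 671 and 617 nm emission · Doses – one concentration, 5 µM, in 0.5% DMSO · Times – 4 h, 22.5 °C incubation · Also added – Eu donor and XL665 acceptor anti-tag antibodies · Measure – percent inhibition of core106 dimerization signal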
NS3 helicase inh = inhibitors of HCV NS3 helicase, primary screen, biochemical, Cy5 molecular beacon fluorescence | Hepatitis C virus NS3 helicase | NS3 helicase DNA unwinding | inhibition, % at 10.9 µM | 290,000 tested, 0.56% active;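 active = inhibition above the mean of all tested compounds plus 3 SD, set per campaign, cut at about 35% in these data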;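 also: 0% = DMSO wells and 100% = thioflavine S control wells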
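System: Hepatitis C virus NS3 helicase domain fragment enzyme | Reagent: Annealed dual-labelled DNA beacon duplex, ATP-started | Compound dosing: 10.9 µM single point, 0.8% DMSO | Incubation: 1 h reaction at 25 °C, ATP-initiated | Technique: Cy5 fluorescence | Evaluation: Percent inhibition from t60/t0 fluorescence ratio | Benchmarks: Low DMSO, high thioflavine S at 110 µM | Replication: Singlicate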
EBNA-1 inh conf = EBNA-1 DNA-binding inhibitors, retest, confirmation, biochemical, fluorescence polarization, triplicate | shares compounds with EBNA-1 inh | Recombinant EBNA-1 DBD, Cy5-DNA fluorescence polarization | inhibition, % at 14.8 µM | 830 tested, 35% active | AID 2292, 2010;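 active = mean inhibition across replicates above a set limit taken from the earlier primary screen, cut at about 28% in these data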;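 also: plate controls were EBNA-1 protein with DMSO for no effect and wells lacking EBNA-1 for full effect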
ZTA counter trip = EBV Zta DNA binding inhibitors, counter-screen for EBNA-1 inhibitor project, biochemical, fluorescence polarization, triplicate. shares compounds with EBNA-1 inh. inhibition, % at 11.1 µM. Zta-ZRE DNA binding, Cy5 fluorescence polarization. 830 tested, under 10 active. AID 2328, 2010;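 active = mean inhibition over triplicates above a set limit taken from the primary EBNA-1 screen, cut at about 37% in these data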;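 also: purified full length Zta protein with Cy5 labeled ZRE DNA probe; 0% = Zta with DMSO and 100% = wells lacking Zta protein; inhibitors lower polarization by freeing the labeled DNA probe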
An asterisk follows results filed as active.

How did Cc1ncc(CO)c2c1Oc1nc(-c3ccccc3)nc(SCC(=O)N(C)c3ccccc3)c1C2 do in these assays?
ZTA counter: 5; EBNA-1 inh: -15; core dimer inh: 14; NS3 helicase inh: 4

How did CN(c1ccccc1)S(=O)(=O)c1ccc(Cl)c(C(=O)NCc2ccccc2CN2CCCC2)c1 do in these assays?
ZTA counter: -2

How did COc1ccc(-c2ccc(C#N)c(SCC(=O)NC3CC3)n2)cc1OC do in these assays?
ZTA counter: 6; EBNA-1 inh: 32*; core dimer inh: 2; NS3 helicase inh: -6; EBNA-1 inh conf: 13; ZTA counter trip: 4

What do the screens show for `COc1ccc(OCC(=O)Nc2ccccc2N2CCN(C)CC2)cc1`?
ZTA counter: 2; EBNA-1 inh: -14; core dimer inh: -6; NS3 helicase inh: -5

Results for COc1ccc(-c2csc(NC(=S)NC(=O)c3ccc(S(=O)(=O)N(C)C)cc3)n2)cc1OC ?
ZTA counter: 15; EBNA-1 inh: 46*; core dimer inh: 9; NS3 helicase inh: -16; EBNA-1 inh conf: 59*; ZTA counter trip: 41*

What do the screens show for `COc1ccc(NC(=O)Nc2ccc(OC)cc2)cc1`?
ZTA counter: 4; EBNA-1 inh: 54*; core dimer inh: -2; NS3 helicase inh: 0; EBNA-1 inh conf: 32*; ZTA counter trip: 0

How did NC(=O)C1Cc2ccccc2CN1C(=O)c1nn(Cc2ccccc2)c(=O)c2ccccc12 (stereo not drawn) do in these assays?
ZTA counter: -27

How did CCCNC(=O)Cn1c(=O)/c(=C\c2ccc(-c3ccc([N+](=O)[O-])cc3)o2)s/c1=C\C(=O)C(C)(C)C do in these assays?
ZTA counter: -18; EBNA-1 inh: 6; core dimer inh: 13; NS3 helicase inh: 10

How did NC(=O)c1c(-c2ccc(Cl)cc2Cl)csc1NC(=O)Cc1ccccc1 do in these assays?
ZTA counter: -11; EBNA-1 inh: 29*; core dimer inh: 2; NS3 helicase inh: 0; EBNA-1 inh conf: 6; ZTA counter trip: 12

How did O=C(O)C(C(=O)/C=C/c1ccco1)=C1SCCS1 do in these assays?
ZTA counter: 3; EBNA-1 inh: -4; core dimer inh: 21; NS3 helicase inh: 31

Results for COc1cccc(-c2cc(C(=O)Nc3cnn(Cc4ccc(F)cc4)c3)no2)c1 ?
ZTA counter: -2; EBNA-1 inh: 47*; core dimer inh: 1; NS3 helicase inh: 2; EBNA-1 inh conf: 32*; ZTA counter trip: 18

What do the screens show for `CCC(=O)Nc1ccc(NC(=S)NC(=O)c2cc3ccccc3o2)cc1`?
ZTA counter: 10; EBNA-1 inh: 5; core dimer inh: 1; NS3 helicase inh: 3

How did COC(=O)c1ccc2nc(NC(=O)CCS(=O)(=O)c3ccccc3)sc2c1 do in these assays?
ZTA counter: 17; EBNA-1 inh: 44*; core dimer inh: 2; NS3 helicase inh: 4; EBNA-1 inh conf: 52*; ZTA counter trip: 5

What do the screens show for `COC(=O)c1ccc(COc2ccccc2/C=N/NS(=O)(=O)c2ccc(C)cc2)cc1`?
ZTA counter: 4; EBNA-1 inh: 67*; core dimer inh: 14; NS3 helicase inh: -4; EBNA-1 inh conf: 29*; ZTA counter trip: 14

Results for CSc1cccc(NC(=O)NCc2cccc(CNC(=O)Nc3cccc(SC)c3)c2)c1 ?
ZTA counter: 7; EBNA-1 inh: 34*; core dimer inh: -1; NS3 helicase inh: -1; EBNA-1 inh conf: 41*; ZTA counter trip: 3

How did CCCCN(C(=O)c1cc(CC)c(C)s1)c1c(N)n(CC(C)C)c(=O)[nH]c1=O do in these assays?
ZTA counter: -16; EBNA-1 inh: 66*; core dimer inh: 4; NS3 helicase inh: 2; EBNA-1 inh conf: 4; ZTA counter trip: -6

What do the screens show for `Cc1nc(CN(C)C(=O)CC2C(=O)NCCN2Cc2ccc(-c3ccccc3)cc2)cs1` (stereo not drawn)?
ZTA counter: 2; EBNA-1 inh: -9; core dimer inh: 6; NS3 helicase inh: -16

What do the screens show for `O=C(N/N=C/c1ccccn1)c1cc(-c2cccc3ccccc23)n[nH]1`?
ZTA counter: 3; EBNA-1 inh: -5; core dimer inh: 5; NS3 helicase inh: 1

Results for CCCCN(CC)CCNC(=O)CN1C(=O)COc2ccc(S(=O)(=O)N3CCCC3)cc21 ?
ZTA counter: 2; EBNA-1 inh: 77*; core dimer inh: -13; NS3 helicase inh: 1; EBNA-1 inh conf: -2; ZTA counter trip: -2

What do the screens show for `COc1ccc(C(=O)NCCN2C(=O)S/C(=C\c3cccnc3)C2=O)cc1[N+](=O)[O-]`?
ZTA counter: 2; EBNA-1 inh: -5; core dimer inh: 1; NS3 helicase inh: -4

What do the screens show for `COc1ccc(NC(=O)C2(c3ccc(NC(=O)c4ccc(C)cc4)cc3)CCCC2)cc1`?
ZTA counter: -14; EBNA-1 inh: 3; core dimer inh: 10; NS3 helicase inh: 3

Results for CCOC(=O)c1c(-c2ccc(C)o2)csc1NC(=S)NC(=O)c1ccc(F)cc1 ?
ZTA counter: 15; EBNA-1 inh: 28*; core dimer inh: 7; NS3 helicase inh: 5; EBNA-1 inh conf: 26; ZTA counter trip: -3

What do the screens show for `Cc1cc(SCC(=O)c2ccc(Cl)cc2)nc(=O)[nH]1`?
ZTA counter: 0; EBNA-1 inh: 9; core dimer inh: 6; NS3 helicase inh: 19

Results for CCN(CC)C(=O)CSc1nsc(SCC(=O)N(CC)CC)c1C#N ?
ZTA counter: -13; EBNA-1 inh: 1; core dimer inh: -8; NS3 helicase inh: 3

What do the screens show for `O=C(CCCCCn1c(=S)[nH]c2cc3c(cc2c1=O)OCO3)N1CCN(Cc2ccccc2)CC1`?
ZTA counter: -1; EBNA-1 inh: 37*; core dimer inh: 7; NS3 helicase inh: -6; EBNA-1 inh conf: 69*; ZTA counter trip: -3

How did O=C(Nc1ccc2oc(=O)ccc2c1)c1ccc(-c2cccc(Cl)c2)o1 do in these assays?
ZTA counter: 5; EBNA-1 inh: 32*; core dimer inh: 11; NS3 helicase inh: 13; EBNA-1 inh conf: 25; ZTA counter trip: 21

Results for COc1ccc(N2CCN(C(=S)Nc3ccc(F)cc3)CC2)cc1 ?
ZTA counter: -17; EBNA-1 inh: 34*; core dimer inh: 4; NS3 helicase inh: 6; EBNA-1 inh conf: 25; ZTA counter trip: 7

How did C#CCOCCOCCOCCNc1nc(N2CCN(C(=O)CCCCCCCCCCNC(=O)[C@H](CCCCN)n3cc(CCO)nn3)CC2)nc(N2CCN(C(=O)CCCCCCCCCCNC(=O)[C@H](CCCCN)n3cc(CCCC(=O)O)nn3)CC2)n1 do in these assays?
ZTA counter: 19; EBNA-1 inh: 3; core dimer inh: -42
